Assays:
Plasmodium falciparum [1] = assay: Antimalarial activity against Plasmodium falciparum Dd2 after 72 hrs by DAPI staining-based confocal imaging analysis; format: functional, organism-based
Summary of the method: (§1)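 Exposed to a 16-point dose series (40 μM to 0.4 nM final, 0.4% DMSO) for 72 h at 37 °C in 90% N2/5% CO2/5% O2. DAPI-stained and imaged confocally. Two biological replicates, each with two technical repeats.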

[2] = Growth inhibition of HEK293 cells at 10 uM after 72 hrs by resazurin dye based assay relative to control; format: cell-based; settings: human, read-out: GI
Summary of the method: (§2)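 HEK293 cells kept in DMEM with 10% FBS. Exposed to compounds for 72 h at 37 °C, 5% CO2, using the same dilution scheme as the parasite assay (top 40 μM). Medium then replaced with 44 μM resazurin, and fluorescence (530/595 nm) read after 5–6 h.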

[3] = Selectivity index, ratio of CC50 for HEK293 cells to IC50 for Plasmodium falciparum 3D7; format: toxicity; settings: human, read-out: Ratio CC50/IC50
[4] = Cytotoxicity against HEK293 cells after 72 hrs by resazurin dye based assay; format: cell-based; settings: human; summary of the method: as §2
[5] = Growth inhibition of HEK293 cells at 40 uM after 72 hrs by resazurin dye based assay relative to control; format: cell-based; settings: human, read-out: GI; summary of the method: as §2
Plasmodium falciparum [6] = assay: Antimalarial activity against Plasmodium falciparum 3D7 after 72 hrs by DAPI staining-based confocal imaging analysis; format: functional, organism-based; settings: 3D7, 72 h; summary of the method: as §1
[7] = Inhibition of Plasmodium falciparum C-terminal His6-tagged M1 aminopeptidase (195 to 1085 residues) expressed in Escherichia coli BL21(DE3) preincubated for 20 mins followed by L-leucine-7-amido-4-methylcoumarin addition by Morrison equation analysis
Summary of the method: (§3)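 Recombinant enzymes (Ni-NTA then size exclusion) were preincubated 20 min with inhibitor in 100 mM Tris-HCl pH 8.0, with 2 mM CoCl2 for Pf-M17 and 1 mM for Pv-M17. Leu-AMC substrate: 20 μM (Pf-M1), 40 μM (Pv-M1), 10 μM (both M17). Read at 37 °C, 355/460 nm, to steady-state velocity. Ki from a Morrison tight-binding fit; biological triplicate from three protein preparations.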

[8] = Inhibition of Plasmodium falciparum C-terminal His6-tagged M17 aminopeptidase (85 to 605 residues) expressed in Escherichia coli BL21(DE3) preincubated for 20 mins followed by L-leucine-7-amido-4-methylcoumarin addition by Morrison equation analysis; summary of the method: as §3
[9] = Inhibition of Plasmodium vivax C-terminal His6-tagged M17 aminopeptidase (203 to 621 residues) expressed in Escherichia coli BL21(DE3) preincubated for 20 mins followed by L-leucine-7-amido-4-methylcoumarin addition by Morrison equation analysis; summary of the method: as §3
[10] = Selectivity ratio of Ki for Plasmodium falciparum C-terminal His6-tagged M1 aminopeptidase (195 to 1085 residues) expressed in Escherichia coli BL21(DE3) to Ki for Plasmodium vivax C-terminal His6-tagged M1 aminopeptidase (195 to 1097 residues) expressed in Escherichia coli BL21(DE3)
[11] = Inhibition of Plasmodium vivax C-terminal His6-tagged M1 aminopeptidase (195 to 1097 residues) expressed in Escherichia coli BL21(DE3) preincubated for 20 mins followed by L-leucine-7-amido-4-methylcoumarin addition by Morrison equation analysis; summary of the method: as §3
[12] = Plasmodium falciparum, Dd2, 72 h, read-out: IC50

Row | SMILES | IC50 (Plasmodium falciparum [1]; [12]) [nM] | inhibition at 72 h, 10 µM [2] [%] | selectivity ratio [3] | CC50 at 72 h [4] [nM] | inhibition at 72 h, 40 µM [5] [%] | IC50 (Plasmodium falciparum [6]) [nM] | Ki [7] [nM] | Ki [8] [nM] | Ki [9] [nM] | Ratio Ki [10] | Ki [11] [nM] | IC50 (Plasmodium falciparum [1])
1 | COc1ccc(C[C@H](N)C(=O)N[C@H]2[C@@H](O)[C@H](n3cnc4c(N(C)C)ncnc43)O[C@@H]2CO)cc1 [PUROMYCIN] | 107 | 105 | 4.5 | 500 | 105 | 111 |  |  |  |  |  | 
2 | C[C@H]1[C@H](OC(=O)CCC(=O)O)O[C@@H]2O[C@@]3(C)CC[C@H]4[C@H](C)CC[C@@H]1[C@@]24OO3 [ARTESUNATE] | 1 | 42.3 |  |  |  | 1.6 |  |  |  |  |  | 
3 | CCN(CC)CCCC(C)Nc1ccnc2cc(Cl)ccc12 (centres undefined) [CHLOROQUINE] |  | 17.3 |  | ≥ 20000 | 57 |  |  |  |  |  |  | 
4 | CC(C)(C)C(=O)NC(C(=O)NO)c1ccc(-c2cc(F)c(F)c(F)c2)cc1 (centres undefined) | 81.7 | 1.1 | ≥ 241 | ≥ 20000 | 80.7 | 83.1 | 331 | 147 | 74.8 | 10 | 14.1 | 
5 | O=C(NO)[C@@H](NC(=O)[C@@H](F)C(F)(F)F)c1ccc(-c2cc(F)c(F)c(F)c2)cc1 (racemic) |  |  |  |  |  |  | 1490 | 2190 | 1240 | 10 | 211 | 
6 | C[C@H]1[C@@H](O)O[C@@H]2O[C@@]3(C)CC[C@H]4[C@H](C)CC[C@@H]1[C@@]24OO3 [ARTENIMOL] | 0.4 | 31 |  |  |  | 0.5 |  |  |  |  |  | 
7 | O=C(NC(C(=O)NO)c1ccc(-c2cc(F)c(F)c(F)c2)cc1)C1CC1 (centres undefined) |  |  |  |  |  |  | 532 | 492 | 572 | 10 | 90.6 | 
8 | O=C(CC1CC1)NC(C(=O)NO)c1ccc(-c2cc(F)c(F)c(F)c2)cc1 (centres undefined) | 109 | 6.4 |  |  | 37.6 | 136 | 202 | 270 | 303 | 10 | 17.9 | 
9 | O=C(NC(C(=O)NO)c1ccc(-c2cc(F)c(F)c(F)c2)cc1)C1CCOCC1 (centres undefined) |  |  |  |  |  |  | 431 | 290 | 494 | 10 | 159 | 
10 | O=C(NC(C(=O)NO)c1ccc(-c2cc(F)c(F)c(F)c2)cc1)C1CCCC1 (centres undefined) |  |  |  |  |  |  | 285 | 300 | 336 | 10 | 13.1 | 
11 | COc1ccc2nc3cc(Cl)ccc3c(Nc3cc(CN4CCCC4)c(O)c(CN4CCCC4)c3)c2n1 [PYRONARIDINE] | 7.9 | 102 | 507 | 3550 | 95.6 | 7 |  |  |  |  |  | 
12 | O=C(NO)C(NC(=O)C(F)(F)C(F)(F)F)c1ccc(-c2cc(F)c(F)c(F)c2)cc1 (centres undefined) |  |  |  |  |  |  | 815 | 200 | 97.5 | 10 | 90 | 
13 | CCC(=O)NC(C(=O)NO)c1ccc(-c2cc(F)c(F)c(F)c2)cc1 (centres undefined) |  |  |  |  |  |  | 913 | 158 | 108 | 10 | 66.3 | 
14 | O=C(NC(C(=O)NO)c1ccc(-c2cc(F)c(F)c(F)c2)cc1)C1CCCCC1 (centres undefined) |  |  |  |  |  |  | 818 | 195 | 178 | 10 | 37.6 | 
15 | CCc1nc(N)nc(N)c1-c1ccc(Cl)cc1 [PYRIMETHAMINE] |  | 34.4 | ≥ 1960 | ≥ 20000 | 53.7 | 5.1 |  |  |  |  |  | Not Active
16 | O=C(CC1CCCC1)NC(C(=O)NO)c1ccc(-c2cc(F)c(F)c(F)c2)cc1 (centres undefined) | 125 | 3.1 |  |  | -1 | 168 | 216 | 138 | 211 | 28.5 | 7.58 | 
17 | O=C(CC1CCCCC1)NC(C(=O)NO)c1ccc(-c2cc(F)c(F)c(F)c2)cc1 (centres undefined) |  |  |  |  |  |  | 812 | 288 | 148 | 10 | 13.2 | 
18 | O=C(N[C@@H](C(=O)NO)c1ccc(-c2cc(F)c(F)c(F)c2)cc1)[C@@H](F)C(F)(F)F (racemic) |  |  |  |  |  |  | 257 | 814 | 382 | 10 | 11.2 | 
19 | O=C(CC1CC2CCC1C2)NC(C(=O)NO)c1ccc(-c2cc(F)c(F)c(F)c2)cc1 (centres undefined) | 120 | 0.6 |  |  | 19.7 | 220 | 136 | 127 | 93.1 | 10 | 12.7 | 
20 | CC(C)C(=O)NC(C(=O)NO)c1ccc(-c2cc(F)c(F)c(F)c2)cc1 (centres undefined) |  |  |  |  |  |  | 417 | 426 | 325 | 10 | 38.9 | 
21 | O=C(CC(F)(F)F)NC(C(=O)NO)c1ccc(-c2cc(F)c(F)c(F)c2)cc1 (centres undefined) |  |  |  |  |  |  | 537 | 999 | 1050 | 10 | 149 | 
22 | O=C(NC(C(=O)NO)c1ccc(-c2cc(F)c(F)c(F)c2)cc1)C1CCC1 (centres undefined) | 120 | 6 | ≥ 158 |  | 48.2 | 126 | 236 | 185 | 371 | 10 | 29.8 | 
23 | O=C(CC1CCC1)NC(C(=O)NO)c1ccc(-c2cc(F)c(F)c(F)c2)cc1 (centres undefined) | 29.2 | 6.3 |  |  | 5.6 | 55.4 | 177 | 306 | 75.6 | 62.1 | 2.85 | 

— ChEMBL document CHEMBL4371057, “Hydroxamic Acid Inhibitors Provide Cross-Species Inhibition of Plasmodium M1 and M17 Aminopeptidases” (J Med Chem, 2019)
